IC50, MIC and Activity data for 58 molecules are collected here from ChEMBL document CHEMBL2321650, “Novel HldE-K inhibitors leading to attenuated Gram negative bacterial virulence” (J Med Chem, 2013).

≈ marks a conversion by molar mass, not a printed value. Some results are limits rather than exact numbers.

Series [1] is described as follows: Inhibition of Escherichia coli O18:K1 C7 hldE-K expressed in Escherichia coli BL21 using beta-heptose 7-phosphate as substrate incubated for 30 mins prior to substrate addition measured after 30 mins by luminescence assay. In short, it runs like this:
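E. coli HldE (His-tagged, IPTG-induced, Ni-NTA-purified), 3 nM, preincubated 30 min at room temperature with inhibitor in Hepes pH 7.5, MnCl₂, KCl, 0.012% Triton-X100, DTT, MBP. Reaction with 0.2 μM heptose 7-phosphate and 0.2 μM ATP, 30 min at room temperature. Remaining ATP read by luciferase/luciferin luminescence; 6−10 concentrations fitted to a Langmuir model for IC50.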

Series [2] relates to Escherichia coli. In words: Antimicrobial activity against acrAB, tolC-deficient Escherichia coli str. K-12 substr. MG1655 after overnight incubation in absence of erythromycin. It counts as functional. In short, it runs like this:
(§1)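 Broth microdilution MIC in cation-adjusted MHB, final inoculum 5 × 10⁵ CFU/mL from early-to-log preculture; serial compound dilutions in 2% DMSO, overnight at 35 °C, growth scored visually. Each strain tested with and without erythromycin (1 μg/mL for K12 ΔacrAB ΔtolC, 8 μg/mL for K1 wild type, 1 μg/mL for K1 ΔtolC).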

Series [3] deals with Escherichia coli. In words: Antimicrobial activity against tolC-deficient Escherichia coli O18:K1:H7 after overnight incubation in presence of erythromycin. It counts as functional. In a few lines: as §1
Series [4] has as its system Escherichia coli. Nature of the series: Antimicrobial activity against acrAB, tolC-deficient Escherichia coli str. K-12 substr. MG1655 after overnight incubation in presence of erythromycin. Type of series: functional. In a few lines: as §1
Series [5] concerns Escherichia coli. In words: Antimicrobial activity against tolC-deficient Escherichia coli O18:K1:H7 after overnight incubation in absence of erythromycin. Type of series: functional. In a few lines: as §1
The test system of another series is HepG2. In words: Cytotoxicity against human HepG2 cells after overnight incubation by one cell proliferation assay. Type of series: cell-based. In short, it runs like this:
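HepG2 cells at 2 × 10⁴ per well in EMEM with 10% FBS, grown overnight at 37 °C in 5% CO₂. Medium then replaced by compound dilutions in medium with 2% DMSO for overnight incubation. Viability read by CellTiter Aqueous One MTS absorbance at 490 nm.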

A word on the IC50: it is the concentration at which inhibition is half-maximal. A low value points to greater potency. Molecule `COc1cccc(OC)c1-c1cnnc(NCc2nc3cc(OCC(=O)O)ccc3s2)n1` gave an IC50 in series [1] of 0.25 µM.

As for `COc1ccc2sc(CNc3nncc(-c4cc(-c5cccnc5)ccc4Cl)n3)nc2c1`, in series [1], the IC50 turned out to be 0.15 µM.

In turn, `COc1ccc2sc(CNc3nncc(-c4c(F)cccc4F)n3)nc2c1` registered an IC50 in series [1] of 2.4 µM.

A word on the MIC: it is the smallest concentration in the dilution series that meets the test's criterion for growth inhibition. With `O=C(CO)NCCOc1ccc2sc(CNc3nncc(-c4c(Cl)cccc4Cl)n3)nc2c1`, the MIC was above 32 mg/L against Escherichia coli [2], above 32 mg/L in the series on Escherichia coli [3], 4 mg/L in the series on Escherichia coli [4] and above 32 mg/L in the series on Escherichia coli [5]. Further, the IC50 in series [1] worked out at 0.071 µM.

`COc1cccc(OC)c1-c1cnnc(NCc2nc3cc(O)ccc3s2)n1`: the midpoint of inhibition in series [1], the IC50, lay at 0.39 µM.

In turn, `COc1ccc2sc(CNc3nncc(-c4c(OC)cccc4OC)n3)nc2c1` had an IC50 in series [1] of 0.67 µM.

Take `NCCOc1ccc2sc(CNc3nncc(-c4c(Cl)cccc4Cl)n3)nc2c1`: in series [1], the midpoint of inhibition, the IC50, lay at 0.185 µM.

`COc1ccc2sc(CNc3nncc(-c4c(C)cc(C#N)cc4C)n3)nc2c1` had an IC50 in series [1] of 1.4 µM.

On to `CS(=O)(=O)NC(=O)COc1ccc2sc(CNc3nncc(-c4c(Cl)cccc4Cl)n3)nc2c1`, for which the MIC in the series with Escherichia coli [2], in the series on Escherichia coli [3], with Escherichia coli [4] and against Escherichia coli [5] was above 32 mg/L each time. Moreover, in series [1], inhibition was half-maximal at 0.016 µM (IC50).

As to `Oc1ccc2sc(CNc3nncc(-c4c(Cl)cccc4Cl)n3)nc2c1`, the MIC against Escherichia coli [2], in the series with Escherichia coli [3], in the series on Escherichia coli [4] and in the series on Escherichia coli [5] was above 32 mg/L throughout. In addition, half-maximal inhibition in series [1] (IC50) was put at 0.075 µM.

In series [1], `COc1ccc2sc(CNc3nncc(-c4cc(NC(C)=O)ccc4Cl)n3)nc2c1` displayed an IC50 of 1.4 µM.

As to `COc1ccc2sc(CNc3nncc(-c4c(C)cc(N)cc4C)n3)nc2c1`, 0.32 µM corresponded to half-maximal inhibition in series [1] (IC50).

Molecule `COc1cccc(OC)c1-c1cnnc(NCc2nc3ccc(CO)cc3s2)n1` gave a 50% inhibitory concentration (IC50) in series [1] of 15 µM.

In series [1], `COc1cccc(OC)c1-c1cnnc(N(CCC(=O)O)Cc2nc3ccccc3s2)n1` gave a 50% inhibitory concentration (IC50) of 46 µM.

With `CCOC(=O)c1sc(CNc2nncc(-c3c(OC)cccc3OC)n2)nc1C`, the IC50 in series [1] is above 300 µM.

In turn, `COc1cccc(OC)c1-c1cnnc(N2CCCCC2c2nc3ccccc3s2)n1` (centres undefined) gave an IC50 in series [1] above 300 µM.

In the case of `COc1ccc2sc(CNc3nncc(-c4cc(Br)ccc4Cl)n3)nc2c1`, in series [1], the IC50 was 0.76 µM.

`COc1ccc2sc(CNc3nncc(-c4c(C)cc(NC(C)=O)cc4C)n3)nc2c1`: the minimum inhibitory concentration (MIC) in the series with Escherichia coli [2], in the series on Escherichia coli [3], in the series with Escherichia coli [4] and with Escherichia coli [5] was above 32 mg/L throughout. In series [1], this molecule came in with an IC50 of 0.24 µM.

Consider `NCC(=O)NCCOc1ccc2sc(CNc3nncc(-c4c(Cl)cccc4Cl)n3)nc2c1`, for which the MIC was 32 mg/L (≈ 63.4 µM) with Escherichia coli [2], 32 mg/L in the series on Escherichia coli [3], 4 mg/L in the series on Escherichia coli [4] and above 32 mg/L in the series with Escherichia coli [5]. The same molecule gave a half-maximal inhibitory concentration (IC50) in series [1] of 0.1 µM. Moreover, in the series with HepG2, the Activity turned out to be 18 µg/mL.

In turn, `COc1cccc(OC)c1-c1cnnc(NCc2nc3ccc(Cl)cc3s2)n1` yielded an IC50 in series [1] of 27 µM.

On to `COc1ccc2sc(CNc3nncc(C(C)(C)O)n3)nc2c1`, for which the IC50 in series [1] is above 300 µM.

`COc1cccc(OC)c1-c1cnnc(N(C)Cc2nc(C)c(C)s2)n1` showed an IC50 in series [1] of 5 µM.

As to `COc1cccc(OC)c1-c1cnnc(N(CCCO)Cc2nc3ccccc3s2)n1`, the IC50 in series [1] is above 300 µM.

For `CN(C)CCOc1ccc2sc(CNc3nncc(-c4c(Cl)cccc4Cl)n3)nc2c1`, the MIC was 32 mg/L (≈ 67.3 µM) with Escherichia coli [2], 16 mg/L in the series with Escherichia coli [3], 4 mg/L with Escherichia coli [4] and above 32 mg/L with Escherichia coli [5]. Moreover, in series [1], the IC50 came out at 0.082 µM. This molecule also had an Activity with HepG2 above 32 µg/mL.

As to `COc1cccc(OC)c1-c1cnnc(NCc2nc3ccc(O)cc3s2)n1`, in series [1], the IC50 worked out at 3.4 µM.

Consider `COc1ccc2sc(CNc3nncc(C(C)C)n3)nc2c1`, for which the IC50 in series [1] was above 300 µM.

In series [1], `COc1cccc(OC)c1-c1cnnc(NCc2ccc3ccccc3n2)n1` came in with an IC50 above 300 µM.

`COc1ccc2sc(CNc3nncc(-c4cc(-c5ccn[nH]5)ccc4Cl)n3)nc2c1`: the MIC against Escherichia coli [2], in the series with Escherichia coli [3], with Escherichia coli [4] and against Escherichia coli [5] was above 32 mg/L throughout. The molecule also registered a half-maximal inhibitory concentration (IC50) in series [1] of 0.053 µM.

As for `COc1cccc(OC)c1-c1cnnc(NCc2ccccn2)n1`, the IC50 in series [1] is above 300 µM.

With `COc1ccc2sc(CNc3nncc(-c4c(C)cccc4C)n3)nc2c1`, the MIC against Escherichia coli [2], with Escherichia coli [3], in the series with Escherichia coli [4] and with Escherichia coli [5] was above 32 mg/L throughout. The molecule further gave an IC50 in series [1] of 0.36 µM.

With `COc1ccc2sc(CNc3nncc(-c4c(OC)ccc5ccccc45)n3)nc2c1`, the minimal inhibitory concentration (MIC) in the series on Escherichia coli [2], in the series with Escherichia coli [3], with Escherichia coli [4] and in the series with Escherichia coli [5] was above 32 mg/L each time. This molecule registered an IC50 in series [1] of 0.051 µM.

In the case of `COc1cccc(OC)c1-c1cnnc(NCc2nc3ccccc3o2)n1`, the IC50 in series [1] is 34 µM.

Regarding `OCCOc1ccc2sc(CNc3nncc(-c4c(Cl)cccc4Cl)n3)nc2c1`, the minimum inhibitory concentration (MIC) in the series with Escherichia coli [2] was 16 mg/L (≈ 35.7 µM); with Escherichia coli [3], 32 mg/L; in the series on Escherichia coli [4], 0.5 mg/L; in the series on Escherichia coli [5], above 32 mg/L. Half-maximal inhibition in series [1] (IC50) was put at 0.018 µM. The molecule also showed an Activity in the series with HepG2 above 32 µg/mL.

For the molecule `COC(=O)c1ccc2nc(CNc3nncc(-c4c(OC)cccc4OC)n3)sc2c1`, in series [1], inhibition was half-maximal at 89 µM (IC50).

In the case of `NC(=O)COc1ccc2sc(CNc3nncc(-c4c(Cl)cccc4Cl)n3)nc2c1`, the MIC with Escherichia coli [2], in the series on Escherichia coli [3], with Escherichia coli [4] and in the series on Escherichia coli [5] was above 32 mg/L in each case. Moreover, in series [1], half-maximal inhibition (IC50) was put at 0.067 µM.

In turn, `COc1ccc2sc(CNc3nncc(-c4c(C)cc(Br)cc4C)n3)nc2c1` had an IC50 in series [1] of 1.2 µM.

In series [1], `Cc1oc(-c2ccccc2)nc1C(=O)N(CC(=O)O)Cc1ccccn1` displayed an IC50 of 51 µM.

In turn, `COc1cccc(OC)c1-c1cnnc(NCc2nc3ccccc3[nH]2)n1` gave an IC50 in series [1] above 300 µM.

On to `COc1cccc(OC)c1-c1cnnc(NCc2cc3ccccc3s2)n1`, for which the IC50 in series [1] is above 300 µM.

As for `COc1cccc(OC)c1-c1cnnc(NCc2nc3ccc(NC(C)=O)cc3s2)n1`, in series [1], half-maximal inhibition (IC50) was put at 49 µM.

`COc1ccc2sc(CNc3nncc(N4[C@H](C)CCC[C@@H]4C)n3)nc2c1`: the IC50 in series [1] was above 300 µM.

`COc1cccc(OC)c1-c1cnnc(NCc2nc3cc(Cl)ccc3s2)n1` returned an IC50 in series [1] of 1.6 µM.

In series [1], `COc1cccc(OC)c1-c1cnnc(NCc2nc(C)c(C)s2)n1` displayed an IC50 of 6 µM.

`COc1cccc(OC)c1-c1cnnc(NCc2nc3cc(C)ccc3s2)n1` showed an IC50 in series [1] of 1.5 µM.

In series [1], `COc1cccc(OC)c1-c1cnnc(N(CC(=O)O)Cc2nc3ccccc3s2)n1` returned an IC50 of 2 µM.

Consider `COc1cccc(OC)c1-c1cnnc(OCc2nc(C)c(C)s2)n1`, for which, in series [1], half-maximal inhibition (IC50) was put at 40 µM.

In turn, `COc1cccc(OC)c1-c1cnnc(NCc2nc(C)c(CCO)s2)n1` returned an IC50 in series [1] above 300 µM.

`COc1cccc(OC)c1-c1cnnc(NCc2nc3ccccc3n2C)n1`: the IC50 in series [1] is above 300 µM.

For the molecule `COc1ccc2sc(CNc3nncc(-c4ccccc4Cl)n3)nc2c1`, it took 1.4 µM to reach half-maximal inhibition in series [1] (IC50).

Molecule `COc1ccc2sc(CNc3nncc(N4CCCCC4CO)n3)nc2c1` (centres undefined) yielded an IC50 in series [1] above 300 µM.

`COc1cccc(OC)c1-c1cnnc(NCc2cc(C)c(C)o2)n1`: in series [1], the IC50 was above 300 µM.

As for `COc1ccc2sc(CNc3nncc(-c4c(C)cc(NCCN(C)C)cc4C)n3)nc2c1`, the MIC in the series with Escherichia coli [2], in the series on Escherichia coli [3], with Escherichia coli [4] and with Escherichia coli [5] was above 32 mg/L each time. For the same molecule, in series [1], the 50% inhibitory concentration (IC50) was 0.082 µM.

In series [1], `COc1cccc(OC)c1-c1cnnc(NCc2nc3cc(N)ccc3s2)n1` gave a half-inhibitory concentration (IC50) of 1.4 µM.

`COc1cccc(OC)c1-c1cnnc(NCc2cc(C)n(C)n2)n1` registered an IC50 in series [1] of 25 µM.

On to `COc1cccc(OC)c1-c1cnnc(NCc2nc3c(s2)CCCC3)n1`, for which the IC50 in series [1] was 1.9 µM.

Regarding `COc1cccc(OC)c1-c1cnnc(NC(C)c2nc(C)c(C)s2)n1` (centres undefined), in series [1], the IC50 came to 54 µM.

In turn, `COc1ccc2sc(CNc3nncc(-c4c(C)cc(-c5ccc(OC)nc5)cc4C)n3)nc2c1` registered an IC50 in series [1] of 0.89 µM.

Consider `COc1cccc(OC)c1-c1cnnc(NCc2nc3cc(NC(C)=O)ccc3s2)n1`, for which, in series [1], the IC50 is 7.6 µM.
